Most compounds without a hit are left out; they make up all but 2.8% or so of the library.
NPY Y1 blocker = NPY-Y1 (human) receptor antagonism; P25929; HEK293-CNG Y1 cells, membrane potential fluorescence; NPY at EC95, then isoproterenol; inhibition, % at 3.6 µM; 200,000 tested, 1% active;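 active means inhibition above the campaign mean inhibition of all tested compounds plus 3 SD, cut at about 20% in these data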;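 further: 0% = DMSO wells given NPY plus isoproterenol and 100% = isoproterenol alone without NPY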
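Benchmarks – high control isoproterenol alone, low control NPY with isoproterenol · Material – HEK293 Y1/CNG channel cell line · Times – dye 3 h, compound 60 min room temperature, stimulation 45 min · Probe or stimulus – NPY (25 nM), isoproterenol (1 µM), Ro 20-1724 (25 µM) · Evaluation – % inhibition of NPY effect · Signal – fluorescence, membrane potential probe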
NPY2 pot ag = human NPY-Y2 potentiation or agonism, primary screen | 220,000 tested, 0.45% active | activation, % at 3.6 µM | cells expressing NPY-Y2, potentiator/agonist read-out; in the data active means activation above about 27%;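 further: cells stimulated with NPY near EC25 plus isoproterenol at EC100; 0% = vehicle plus submaximal agonist and 100% = vehicle plus saturating agonist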
Target sequence (P49146 whole entry, looked up): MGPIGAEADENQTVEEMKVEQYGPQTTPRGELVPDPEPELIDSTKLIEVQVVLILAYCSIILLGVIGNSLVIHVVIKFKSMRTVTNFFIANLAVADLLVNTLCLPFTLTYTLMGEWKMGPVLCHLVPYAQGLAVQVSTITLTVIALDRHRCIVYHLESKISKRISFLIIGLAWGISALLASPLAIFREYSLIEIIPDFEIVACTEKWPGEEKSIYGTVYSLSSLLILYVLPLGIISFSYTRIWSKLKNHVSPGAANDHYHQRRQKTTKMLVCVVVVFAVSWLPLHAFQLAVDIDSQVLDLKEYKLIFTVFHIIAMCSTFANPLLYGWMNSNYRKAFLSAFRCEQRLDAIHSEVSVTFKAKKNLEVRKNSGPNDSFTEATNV
NPY-Y1 PAM-ag = potentiates or activates human NPY-Y1 receptor. activation, % at 3.6 µM. 220,000 tested, 0.37% active. AID 1304. NPY-Y1 expressing cells, potentiator/agonist activation; in the data active means activation above about 33%, passing the limit was not always enough;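 further: cells stimulated with NPY at EC10 then isoproterenol at EC100; 0% = low agonist plus stimulus and 100% = saturating agonist plus stimulus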
PGE2 EP2 inh = inhibitors of human EP2 prostaglandin E2 receptor | P43116 | C6 glioma cells expressing human EP2, cAMP TR-FRET; cells stimulated with saturating PGE2 | inhibition, % at 25 µM | 260,000 tested, 0.52% active;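 active means percent inhibition above 40 after rounding to a whole number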;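 further: rat C6 glioma host cells with rolipram phosphodiesterase inhibitor present; the protocol text gives 20 µM as final concentration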
Target sequence (P43116 whole entry, looked up): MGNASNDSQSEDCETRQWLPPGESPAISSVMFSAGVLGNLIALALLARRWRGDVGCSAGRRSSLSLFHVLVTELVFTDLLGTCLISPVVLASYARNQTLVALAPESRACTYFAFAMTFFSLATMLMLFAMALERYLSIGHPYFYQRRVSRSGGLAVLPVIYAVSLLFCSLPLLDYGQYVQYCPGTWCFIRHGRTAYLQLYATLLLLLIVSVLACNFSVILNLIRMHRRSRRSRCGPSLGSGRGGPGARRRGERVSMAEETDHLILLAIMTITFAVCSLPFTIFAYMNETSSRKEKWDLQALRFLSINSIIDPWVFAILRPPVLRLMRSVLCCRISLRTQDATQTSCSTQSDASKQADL
NPY Y2 blocker = NPY-Y2 (human) receptor antagonism. P49146. NPY-Y2 expressing cells, antagonist mode. inhibition, % at 2.7 µM. 140,000 tested, 0.99% active; in the data active means inhibition above about 17%;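 further: 0% = vehicle with agonist challenge and 100% = reference antagonist with challenge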
EP2 modulator = EP2 receptor (human) modulation | P43116 | EP2-expressing cells, cAMP HTRF FRET, PGE2 co-stimulation | induction, % at 25 µM | 260,000 tested, 0.83% active | AID 940;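 active means compounds whose cAMP rise, as percent of the full-agonist control response, exceeds 60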;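 further: rat C6 glioma line stably carrying human EP2 under a CMV promoter; the protocol text gives 20 µM as final concentration; 100% = response of wells given 1 µM PGE2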
* = called active by the depositor; ! = a repeat was not active.

Results for Cc1cc(C)cc(C(=O)NC(=S)Nc2ccc3c(c2)OCCO3)c1 ?
NPY Y1 blocker: 6; NPY2 pot ag: -9; NPY-Y1 PAM-ag: -15; PGE2 EP2 inh: 10; NPY Y2 blocker: 8; EP2 modulator: 36

Results for O=C(Nc1ccccc1N1CCCCC1)c1ncoc1-c1cccs1 ?
EP2 modulator: 66*

What do the screens show for `COCn1c(-c2ccc(OC)cc2)nc2ccccc21`?
NPY Y1 blocker: 2; NPY2 pot ag: 4; NPY-Y1 PAM-ag: -8; PGE2 EP2 inh: 17; NPY Y2 blocker: 1; EP2 modulator: 8

Results for Cc1ccc(-c2nc(=S)c3c(n2Cc2ccco2)CCCC3)cc1 ?
NPY Y1 blocker: 21*; NPY2 pot ag: 1; NPY-Y1 PAM-ag: -33; PGE2 EP2 inh: -1; NPY Y2 blocker: 16; EP2 modulator: 21

What do the screens show for `CCOC(=O)Cn1nnc2c(sc3nc4c(c(-c5ccccc5)c32)CCC4)c1=O`?
NPY Y1 blocker: 8; NPY2 pot ag: -8; NPY-Y1 PAM-ag: -2; PGE2 EP2 inh: 11; NPY Y2 blocker: 4; EP2 modulator: 13

What do the screens show for `OC(CNCCC(c1ccccc1)c1ccccc1)COc1ccccc1` (centres undefined)?
NPY Y1 blocker: -9; NPY2 pot ag: 89*; NPY-Y1 PAM-ag: 96*; PGE2 EP2 inh: 1; EP2 modulator: -11

Results for CCOc1ccc2[nH]c(=O)c(C(c3nnnn3Cc3ccc(F)cc3)N3CCCCCC3)cc2c1 (centres undefined) ?
PGE2 EP2 inh: 6; EP2 modulator: 35

Results for NC(=O)c1cccn1Cc1ccccc1Cl ?
NPY Y1 blocker: 5; NPY2 pot ag: 10; NPY-Y1 PAM-ag: -2; PGE2 EP2 inh: 3; NPY Y2 blocker: 6; EP2 modulator: -3

What do the screens show for `O=c1oc2c3c4c(cc2s1)CCCN4CCC3`?
NPY Y1 blocker: -3; NPY2 pot ag: -3; NPY-Y1 PAM-ag: 18; PGE2 EP2 inh: 3; NPY Y2 blocker: 4; EP2 modulator: 73*

What do the screens show for `COc1cc(C)cc2c(-c3c(O)cc(O)c4c3C[C@H](C)N[C@@H]4C)cc(-c3cc(-c4c(O)cc(O)c5c4C[C@H](C)N[C@@H]5C)c4cc(C)cc(OC)c4c3O)c(O)c12`?
PGE2 EP2 inh: 41*; EP2 modulator: -12

What do the screens show for `Cn1c(=O)c2c(nc(Oc3ccc4c(c3)OCO4)n2Cc2ccc(Br)cc2)n(C)c1=O`?
NPY2 pot ag: 7; NPY-Y1 PAM-ag: 6; PGE2 EP2 inh: 3; EP2 modulator: 76*

How did CN(C)CCOc1ccc(C(C)(C)c2ccccc2)cc1 do in these assays?
NPY Y1 blocker: 1; NPY2 pot ag: -2; NPY-Y1 PAM-ag: 9; PGE2 EP2 inh: 5; EP2 modulator: 6

What do the screens show for `Cc1ccc(S(=O)(=O)NCCC(c2ccc(F)cc2)c2ccco2)cc1` (centres undefined)?
NPY Y1 blocker: 0; NPY2 pot ag: 12; NPY-Y1 PAM-ag: 31; PGE2 EP2 inh: 3; NPY Y2 blocker: 4; EP2 modulator: 58

Results for COc1ccccc1N(C(=O)c1cncc(Br)c1)c1nc(-c2ccc(C)cc2)cs1 ?
NPY Y1 blocker: 0; NPY2 pot ag: 3; NPY-Y1 PAM-ag: -4; PGE2 EP2 inh: 6; NPY Y2 blocker: 3; EP2 modulator: 64*

How did COc1ccc2c(c1)cc(C)c1nnc(SCC(=O)NCc3ccco3)n12 do in these assays?
PGE2 EP2 inh: 10; EP2 modulator: -18

Results for OC1(c2ccc(F)cc2)CCN(Cc2ccccc2)C1 (centres undefined) ?
NPY Y1 blocker: 5; NPY2 pot ag: 6; NPY-Y1 PAM-ag: 1; NPY Y2 blocker: 0; EP2 modulator: 61*

Results for Cc1ccc(C2CC(C(F)(F)F)n3nc(C(=O)NCc4c(C)nn(C)c4C)c(Cl)c3N2)cc1 (centres undefined) ?
NPY Y1 blocker: -18; NPY2 pot ag: 39*; NPY-Y1 PAM-ag: 48*; PGE2 EP2 inh: 7; NPY Y2 blocker: 3; EP2 modulator: -35

How did COc1ccc(CN(C(=O)c2nsc(Cl)c2Cl)C(C(=O)NC2CCCC2)c2ccc(OC)cc2)cc1 (centres undefined) do in these assays?
NPY Y1 blocker: 33*; NPY2 pot ag: -17; NPY-Y1 PAM-ag: -36; PGE2 EP2 inh: 7; NPY Y2 blocker: 23*; EP2 modulator: 34

What do the screens show for `S=c1nc[nH]c2c1cnn2-c1ccccc1`?
NPY2 pot ag: -12; NPY-Y1 PAM-ag: -14; PGE2 EP2 inh: 9; EP2 modulator: 71*

Results for CCOc1ccc2c(c1)-c1c(ssc1=S)C(C)(C)N2C(=O)CSC1=NCCS1 ?
NPY Y1 blocker: -9; NPY2 pot ag: 40*; NPY-Y1 PAM-ag: 49*; PGE2 EP2 inh: 3; NPY Y2 blocker: -5; EP2 modulator: 23

What do the screens show for `Cn1c(N)nc2c(nc(OCc3ccccc3)n2[C@H]2O[C@H](CO)[C@@H](O)[C@@H]2O)c1=O`?
PGE2 EP2 inh: 57*; EP2 modulator: 25

What do the screens show for `CCOC(=O)c1c(NC(=O)CNC(C)C)sc2c1CCCC2`?
PGE2 EP2 inh: 3; EP2 modulator: 12

Results for CCOC(=O)Cn1nc(C)n2c(cc3sc(C)cc32)c1=O ?
EP2 modulator: -13

Results for O=C(Cc1ccccc1)Nc1cccc(N2C(=O)C=CC2=O)c1 ?
NPY Y1 blocker: -2; NPY2 pot ag: -11; NPY-Y1 PAM-ag: 3; PGE2 EP2 inh: 133*; NPY Y2 blocker: 0; EP2 modulator: -69

Results for CCc1cccc2c(CC(=O)NCc3nc(-c4ccccc4)no3)c(C)[nH]c12 ?
PGE2 EP2 inh: 0; EP2 modulator: -123

Results for COC(=O)C(C)Sc1nc2c(c(=O)[nH]c(=O)n2C)n1CCCc1ccccc1 (centres undefined) ?
NPY Y1 blocker: 46*; NPY2 pot ag: -12; NPY-Y1 PAM-ag: -47; PGE2 EP2 inh: 15; NPY Y2 blocker: 46*; EP2 modulator: 37

How did CCc1cc2cc3c(cc2nc1SCC(=O)NCc1ccccc1)OCO3 do in these assays?
PGE2 EP2 inh: 17; EP2 modulator: 81*

How did CCOC(=O)c1c(C)n(C)c2ccc(O)c(CN3CCCCC3)c12 do in these assays?
NPY Y1 blocker: 18; NPY2 pot ag: 10; NPY-Y1 PAM-ag: 0; PGE2 EP2 inh: 11; NPY Y2 blocker: 9; EP2 modulator: 3

Results for CCc1ccc(-c2nc(CN3CCC(C(=O)NCc4ccccc4OC)CC3)c(C)o2)cc1 ?
NPY Y1 blocker: 21*; NPY2 pot ag: -17; NPY-Y1 PAM-ag: -58; PGE2 EP2 inh: 10; NPY Y2 blocker: 18*; EP2 modulator: -26

What do the screens show for `Cc1nc(P(=O)(c2ccccc2)c2ccccc2)c(N2CCOCC2)o1`?
NPY Y1 blocker: 0; NPY2 pot ag: -5; NPY-Y1 PAM-ag: -4; PGE2 EP2 inh: 11; NPY Y2 blocker: -1; EP2 modulator: 15

How did CCC(Sc1nc2ccccc2o1)C(=O)O (centres undefined) do in these assays?
NPY Y1 blocker: 21*; NPY2 pot ag: -38; NPY-Y1 PAM-ag: -13; PGE2 EP2 inh: 3; EP2 modulator: 29

Results for N#CCCN1CCCc2cc(N=Nc3ccc(C(F)(F)F)cc3)ccc21 ?
NPY2 pot ag: 54*; NPY-Y1 PAM-ag: 73*; PGE2 EP2 inh: 4; EP2 modulator: -28

Screening results from PubChem.
